Measurements as given in ChEMBL document CHEMBL3797137, “New ligands of the ghrelin receptor based on the 1,2,4-triazole scaffold by introduction of a second chiral center” (Bioorg Med Chem Lett, 2016).
The source made the active and inactive calls. The rule behind the calls is not given here.

What was measured:
[1] = biological target: T1, Growth hormone secretagogue receptor type 1 (Homo sapiens, UniProt Q92847); assay: Antagonist activity at human GHS-R1a transfected in mouse LTK cells after 6 hrs by CRE/luciferase reporter gene assay in presence of ghrelin and rolipram; format: functional, cell-based
T1 sequence (Q92847 whole entry): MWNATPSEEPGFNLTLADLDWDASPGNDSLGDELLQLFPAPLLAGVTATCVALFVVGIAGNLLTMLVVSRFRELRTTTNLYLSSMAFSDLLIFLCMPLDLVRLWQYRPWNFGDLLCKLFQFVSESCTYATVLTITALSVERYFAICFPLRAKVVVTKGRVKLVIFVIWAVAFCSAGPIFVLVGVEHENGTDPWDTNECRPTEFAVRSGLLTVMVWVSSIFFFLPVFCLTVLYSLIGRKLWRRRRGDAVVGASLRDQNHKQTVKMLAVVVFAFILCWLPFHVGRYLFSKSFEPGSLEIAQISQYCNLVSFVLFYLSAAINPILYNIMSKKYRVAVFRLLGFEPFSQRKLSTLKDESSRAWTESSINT
Method in brief: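 Mouse LTK- cells stably carrying a CMV minimal promoter–3×CRE–luciferase construct, incubated 6 h with rolipram, saturating ghrelin and varied compound concentrations. Cells were then lysed and luminescence read. IC50 fitted from the curves.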

[2] = biological target: T1, Growth hormone secretagogue receptor type 1; assay: Displacement of [125I]-His9-ghrelin from human GHS-R1a transfected in pig LLC PK-1 cell membranes after 60 mins by gamma counting method
Method in brief: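 Competition binding on membranes from LLC PK-1 cells transfected with GHS-R1a, using 0.3 nM ¹²⁵I-His9-ghrelin against increasing compound concentrations. Ki derived from the binding curves.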

[3] = biological target: T1, Growth hormone secretagogue receptor type 1; assay: Antagonist activity at human GHS-R1a transfected in CHO cells assessed as inhibition of ghrelin-induced intracellular calcium mobilization measured over 60 secs by fluo-4AM dye-based fluorometric method; format: functional, cell-based
[4] = biological target: T1, Growth hormone secretagogue receptor type 1; assay: Antagonist activity at human GHS-R1a expressed in HEK293T cells assessed as inhibition of ghrelin-induced stimulation after 45 mins by HTRF-based IP3 turnover assay; format: functional, cell-based; conditions: HEK-293T
[5] = biological target: T1, Growth hormone secretagogue receptor type 1; assay: Competitive binding affinity to human SNAP-tagged GHS-R1a expressed in HEK293T cells incubated at 4 degC for 3 hrs or at room temperature for 1 hr by Tag-lite assay; format: cell-based, HEK-293T
Method in brief: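 Tag-lite binding measured by FRET between terbium cryptate attached to SNAP-tag-fused GHS-R1a and a red fluorescent high-affinity ghrelin ligand. Ki obtained from the fluorescent binding data.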

[6] = biological target: T1, Growth hormone secretagogue receptor type 1; assay: Partial agonist activity at human GHS-R1a expressed in HEK293T cells at 10^-5 M after 45 mins by HTRF-based IP3 turnover assay; format: functional, cell-based; conditions: HEK-293T
[7] = biological target: T1, Growth hormone secretagogue receptor type 1; assay: Agonist activity at human GHS-R1a expressed in HEK293T cells after 45 mins by HTRF-based IP3 turnover assay; format: functional, cell-based, HEK-293T; conditions: for Emax: HEK-293T
[8] = biological target: T1, Growth hormone secretagogue receptor type 1; assay: Inverse agonist activity at human GHS-R1a expressed in HEK293T cells after 45 mins by HTRF-based IP3 turnover assay; format: functional, cell-based, HEK-293T; conditions: for Emax: HEK-293T
[9] = biological target: T1, Growth hormone secretagogue receptor type 1; assay: Antagonist activity at human GHS-R1a expressed in HEK293T cells assessed as inhibition of ghrelin-induced stimulation at 10^-5 M after 45 mins by HTRF-based IP3 turnover assay; format: functional, cell-based; conditions: HEK-293T

IC50 [1]	Ki [2]	IC50 [3]	Ki [5]	Structure (SMILES)	further results
> 1000 nM	> 1000 nM	> 1000 nM		COc1ccc(Cn2c([C@H](Cc3ccccc3)NC(C)=O)nnc2[C@@H](Cc2c[nH]c3ccccc23)NC(=O)C(C)(C)N)cc1	
4 nM	11 nM	4 nM		COc1ccc(Cn2c([C@@H](Cc3ccccc3)NC(C)=O)nnc2[C@@H](Cc2c[nH]c3ccccc23)NC(=O)c2cc(F)cc(F)n2)cc1	Activity [6]: Active
> 1000 nM	> 1000 nM	> 1000 nM		COc1ccc(Cn2c([C@@H](N)Cc3c[nH]c4ccccc34)nnc2[C@@H](Cc2c[nH]c3ccccc23)NC(=O)C(C)(C)N)cc1	
7 nM	18 nM	4 nM		COc1ccc(Cn2c([C@H](N)Cc3ccccc3)nnc2[C@@H](Cc2c[nH]c3ccccc23)NC(=O)c2ccccn2)cc1	
60 nM	46 nM	33 nM		COc1ccc(Cn2c([C@@H](Cc3c[nH]c4ccccc34)NC=O)nnc2[C@@H](Cc2c[nH]c3ccccc23)NC(=O)C(C)(C)N)cc1	
22 nM	12 nM			COc1ccc(Cn2c([C@@H](Cc3c[nH]c4ccccc34)NC(C)=O)nnc2[C@@H](Cc2c[nH]c3ccccc23)NC(=O)C(C)(C)N)cc1	
130 nM	131 nM	90 nM		COc1ccc(Cn2c([C@H](N)Cc3c[nH]c4ccccc34)nnc2[C@@H](Cc2c[nH]c3ccccc23)NC(=O)C(C)(C)N)cc1	
3 nM	9 nM	4 nM		COc1ccc(Cn2c([C@@H](Cc3ccccc3)NC(C)=O)nnc2[C@@H](Cc2c[nH]c3ccccc23)NC(=O)C2=CCCCO2)cc1	Activity [6]: Active
2 nM	4 nM	2 nM		COc1ccc(Cn2c([C@@H](Cc3ccccc3)NC(C)=O)nnc2[C@@H](Cc2c[nH]c3ccccc23)NC(=O)c2ncccc2F)cc1	Activity [6]: Active
> 1000 nM	> 1000 nM	> 1000 nM		COc1ccc(Cn2c([C@H](Cc3c[nH]c4ccccc34)NC(C)=O)nnc2[C@@H](Cc2c[nH]c3ccccc23)NC(=O)C(C)(C)N)cc1	
115 nM	154 nM	135 nM		COc1ccc(Cn2c([C@H](N)Cc3ccccc3)nnc2[C@@H](Cc2c[nH]c3ccccc23)NC(=O)C(C)(C)N)cc1	
8 nM	8 nM	3 nM		COc1ccc(Cn2c([C@@H](Cc3ccccc3)NC=O)nnc2[C@@H](Cc2c[nH]c3ccccc23)NC(=O)c2ccccn2)cc1	Activity [6]: Active
113 nM	59 nM	43 nM		COc1ccc(Cn2c([C@@H](Cc3ccccc3)NC=O)nnc2[C@@H](Cc2c[nH]c3ccccc23)NC(=O)C(C)(C)N)cc1	
9 nM	2 nM	3 nM		COc1ccc(Cn2c([C@@H](Cc3ccccc3)NC(C)=O)nnc2[C@@H](Cc2c[nH]c3ccccc23)NC(=O)[C@@H]2CNCCO2)cc1	Activity [6]: Active
> 1000 nM	> 1000 nM	> 1000 nM		COc1ccc(Cn2c([C@@H](N)Cc3ccccc3)nnc2[C@@H](Cc2c[nH]c3ccccc23)NC(=O)C(C)(C)N)cc1	
8 nM	0.8 nM	2 nM		COc1ccc(Cn2c([C@@H](Cc3ccccc3)NC(C)=O)nnc2[C@@H](Cc2c[nH]c3ccccc23)NC(=O)CO)cc1	Activity [6]: Active; inhibition [9]: Active
70 nM	46 nM	90 nM		COc1ccc(Cn2c([C@@H](Cc3ccccc3)NC(C)=O)nnc2[C@@H](Cc2c[nH]c3ccccc23)NC(=O)C(C)(C)N)cc1	

The next lines start with the compound.

Structure (SMILES)	IC50 [1]	Ki [2]	IC50 [3]	Ki [5]	further results
COc1ccc(Cn2c([C@@H](N)Cc3ccccc3)nnc2[C@@H](Cc2c[nH]c3ccccc23)NC(=O)c2ccccn2)cc1	320 nM	62 nM	150 nM		
COc1ccc(Cn2c([C@H](Cc3c[nH]c4ccccc34)NC=O)nnc2[C@@H](Cc2c[nH]c3ccccc23)NC(=O)c2ccccn2)cc1	410 nM	154 nM	1200 nM		
COc1ccc(Cn2c([C@@H](Cc3c[nH]c4ccccc34)NC(=O)CO)nnc2[C@@H](Cc2c[nH]c3ccccc23)NC(=O)[C@H](CC(C)C)NC(=O)[C@H](CC(C)C)NC(C)=O)cc1				3 nM	Emax [4]: 0%
COC(=O)[C@H](CC(C)C)NC(=O)C(CC(C)C)C(=O)N[C@H](Cc1c[nH]c2ccccc12)c1nnc([C@@H](Cc2c[nH]c3ccccc23)NC(=O)[C@@H](N)CCCCN)n1Cc1ccc(OC)cc1 (stereo not given in full)				220 nM	EC50 [7]: 82 nM; Emax [7]: 82%
COc1ccc(Cn2c([C@@H](Cc3c[nH]c4ccccc34)NC(=O)[C@H](CC(C)C)NC(=O)[C@H](CC(C)C)NC(C)=O)nnc2[C@@H](Cc2c[nH]c3ccccc23)NC(=O)C(C)(C)N)cc1				30 nM	EC50 [7]: 0.8 nM; Emax [7]: 80%
COc1ccc(Cn2c([C@@H](Cc3c[nH]c4ccccc34)NC=O)nnc2[C@@H](Cc2c[nH]c3ccccc23)NC(=O)[C@@H](N)CCCCN)cc1				8 nM	EC50 [7]: 10 nM; Emax [7]: 89%
COc1ccc(Cn2c([C@H](Cc3c[nH]c4ccccc34)NC(C)=O)nnc2[C@@H](Cc2c[nH]c3ccccc23)NC(=O)c2ccccn2)cc1	100 nM	62 nM	190 nM		
COc1ccc(Cn2c([C@@H](Cc3c[nH]c4ccccc34)NC(=O)[C@H](CC(C)C)NC(=O)[C@H](CC(C)C)NC(C)=O)nnc2[C@@H](Cc2c[nH]c3ccccc23)NC(=O)C(C)(C)O)cc1				3 nM	EC50 [7]: 74 nM; Emax [7]: 75%
COc1ccc(Cn2c([C@@H](Cc3c[nH]c4ccccc34)NC(C)=O)nnc2[C@@H](Cc2c[nH]c3ccccc23)NC(=O)c2ccccn2)cc1	2 nM	9 nM	3 nM		
COc1ccc(Cn2c([C@@H](Cc3c[nH]c4ccccc34)NC(=O)C(CC(C)C)C(=O)N[C@@H](CC(C)C)C(N)=O)nnc2[C@@H](Cc2c[nH]c3ccccc23)NC(=O)[C@@H](N)CCCCN)cc1 (mixture of isomers)				210 nM	EC50 [7]: 170 nM; Emax [7]: 60%
COc1ccc(Cn2c([C@@H](Cc3c[nH]c4ccccc34)NC(=O)[C@H](CC(C)C)NC(=O)[C@H](CC(C)C)NC(C)=O)nnc2[C@@H](Cc2c[nH]c3ccccc23)NC(=O)[C@@H](N)CCCCN)cc1				110 nM	EC50 [8]: 70 nM; Emax [8]: -37%
COc1ccc(Cn2c(C(Cc3c[nH]c4ccccc34)NC(=O)C3CCNCC3)nnc2[C@@H](Cc2c[nH]c3ccccc23)NC(=O)C(CC(C)C)NC(=O)C(CC(C)C)NC(C)=O)cc1 (single isomer, unassigned)				2 nM	EC50 [7]: 4.4 nM; Emax [7]: 108%
CC(C)C[C@H](NC(=O)[C@H](CC(C)C)NC(=O)[C@@H](Cc1c[nH]c2ccccc12)NC(=O)[C@H](Cc1ccccc1)NC(=O)[C@@H](Cc1c[nH]c2ccccc12)NC(=O)[C@@H](N)CCCCN)C(N)=O				255 nM	EC50 [8]: 100 nM; Emax [8]: -55%
COc1ccc(Cn2c([C@@H](Cc3ccccc3)NC(C)=O)nnc2[C@@H](Cc2c[nH]c3ccccc23)NC(=O)c2ccccn2)cc1					Activity [6]: Active
COC(=O)C(CC(C)C)C(=O)N[C@H](Cc1c[nH]c2ccccc12)c1nnc([C@@H](Cc2c[nH]c3ccccc23)NC(=O)[C@@H](N)CCCCN)n1Cc1ccc(OC)cc1 (mixture of isomers)				17 nM	EC50 [7]: 20 nM; Emax [7]: 81%
COc1ccc(Cn2c([C@@H](Cc3c[nH]c4ccccc34)NC(C)=O)nnc2[C@@H](Cc2c[nH]c3ccccc23)NC(=O)[C@@H](N)CCCCN)cc1				2.5 nM	EC50 [7]: 4 nM; Emax [7]: 89%
COc1ccc(Cn2c([C@H](Cc3c[nH]c4ccccc34)NC(=O)[C@H]3CNCCO3)nnc2[C@@H](Cc2c[nH]c3ccccc23)NC(=O)[C@@H](CC(C)C)NC(=O)[C@@H](CC(C)C)NC(C)=O)cc1 (stereo in doubt)				50 nM	EC50 [7]: 60 nM; Emax [7]: 75%
